Results: ChEMBL document CHEMBL1147391, “Isolation of echinocystic acid-3-O-sulfate, a new triterpene, from Tetrapleura tetraptera, and evaluation of the mutagenic potential of molluscicidal extracts and isolates” (J Nat Prod, 1993)
The source made the active and inactive calls. No cut-off for these calls is given here.

What was measured:
Biomphalaria glabrata [1] = test: Molluscicidal activity against Biomphalaria glabrata assessed as mortality at 20 ppm after 24 hrs; type: functional
How it was run: (§1)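 Lab-bred B. glabrata (about 12 mm shell diameter), five snails per test, tested in duplicate at 21–22°. Samples dissolved in MeOH and diluted in dechlorinated tap water, final MeOH ≤1% v/v. Snails immersed 24 h, rinsed, then held 24 h in clean water. Death means no heartbeat under a dissecting microscope. Negative control was 1% MeOH.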

Salmonella typhimurium [2] = test: Forward mutagenic activity in Salmonella Typhimurium […] assessed as mutant fraction at 0.625 mg/ml after 2 hrs in absence of rat S9 liver homogenate; type: toxicity, organism-based; conditions: salmonella enterica subsp. enterica serovar typhimurium
How it was run: (§2)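 Forward mutation assay in S. typhimurium TM677 carrying pKM101, with or without Aroclor 1254-induced rat liver S-9 (9000×g). Substance in DMSO incubated with bacteria 2 h at 37°, quenched with PBS and plated in triplicate with and without 8-azaguanine, then grown 48–60 h at 37°. Mutant fraction is the mean 8-azaguanine-resistant colony count over the mean count without 8-azaguanine, corrected for dilution.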

Salmonella typhimurium [3] = test: Forward mutagenic activity in Salmonella Typhimurium […] assessed as mutant fraction at 1.25 mg/ml after 2 hrs in absence of rat S9 liver homogenate; type: toxicity, organism-based; conditions: salmonella enterica subsp. enterica serovar typhimurium; how it was run: as §2
Salmonella typhimurium [4] = test: Bactericidal activity against Salmonella Typhimurium […] assessed as survival at 1.25 mg/ml after 48 to 60 hrs in absence of rat S9 liver homogenate relative to control; type: functional, organism-based; conditions: Salmonella enterica subsp. enterica serovar Typhimurium
How it was run: (§3)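 TM677 (pKM101) exposed to test substance in DMSO with or without S-9 from livers of Aroclor 1254-pretreated rats, 2 h at 37°, quenched with PBS, centrifuged, diluted and plated in triplicate without 8-azaguanine. Colonies scored after 48–60 h at 37°. Survival is expressed relative to a DMSO-only control after correction for dilution.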

Salmonella typhimurium [5] = test: Bactericidal activity against Salmonella Typhimurium […] assessed as survival at 2.5 mg/ml after 48 to 60 hrs in absence of rat S9 liver homogenate relative to control; type: functional, organism-based; conditions: Salmonella enterica subsp. enterica serovar Typhimurium; how it was run: as §3
Salmonella typhimurium [6] = test: Bactericidal activity against Salmonella Typhimurium […] assessed as survival at 5 mg/ml after 48 to 60 hrs in absence of rat S9 liver homogenate relative to control; type: functional, organism-based; conditions: Salmonella enterica subsp. enterica serovar Typhimurium; how it was run: as §3
Salmonella typhimurium [7] = test: Forward mutagenic activity in Salmonella Typhimurium […] assessed as mutant fraction at 0.3125 mg/ml after 2 hrs in absence of rat S9 liver homogenate; type: toxicity, organism-based; conditions: salmonella enterica subsp. enterica serovar typhimurium; how it was run: as §2
Salmonella typhimurium [8] = test: Bactericidal activity against Salmonella Typhimurium […] assessed as survival at 0.3125 mg/ml after 48 to 60 hrs in absence of rat S9 liver homogenate relative to control; type: functional, organism-based; conditions: Salmonella enterica subsp. enterica serovar Typhimurium; how it was run: as §3
Salmonella typhimurium [9] = test: Bactericidal activity against Salmonella Typhimurium […] assessed as survival at 0.625 mg/ml after 48 to 60 hrs in absence of rat S9 liver homogenate relative to control; type: functional, organism-based; conditions: Salmonella enterica subsp. enterica serovar Typhimurium; how it was run: as §3
Salmonella typhimurium [10] = test: Forward mutagenic activity in Salmonella Typhimurium […] assessed as mutant fraction at 5 mg/ml after 2 hrs in absence of rat S9 liver homogenate; type: toxicity, organism-based; conditions: salmonella enterica subsp. enterica serovar typhimurium; how it was run: as §2
Salmonella typhimurium [11] = test: Forward mutagenic activity in Salmonella Typhimurium […] assessed as mutant fraction at 2.5 mg/ml after 2 hrs in absence of rat S9 liver homogenate; type: toxicity, organism-based; conditions: salmonella enterica subsp. enterica serovar typhimurium; how it was run: as §2
Salmonella typhimurium [12] = test: Bactericidal activity against Salmonella Typhimurium […] assessed as survival at 0.3125 mg/ml after 48 to 60 hrs in presence of rat S9 liver homogenate relative to control; type: functional, organism-based; conditions: Salmonella enterica subsp. enterica serovar Typhimurium, Liver S9 fraction; how it was run: as §3
Salmonella typhimurium [13] = test: Bactericidal activity against Salmonella Typhimurium […] assessed as survival at 0.625 mg/ml after 48 to 60 hrs in presence of rat S9 liver homogenate relative to control; type: functional, organism-based; conditions: Salmonella enterica subsp. enterica serovar Typhimurium, Liver S9 fraction; how it was run: as §3
Salmonella typhimurium [14] = test: Forward mutagenic activity in Salmonella Typhimurium […] assessed as mutant fraction at 2.5 mg/ml after 2 hrs in presence of rat S9 liver homogenate; type: toxicity, organism-based; conditions: salmonella enterica subsp. enterica serovar typhimurium; how it was run: as §2
Biomphalaria glabrata [15] = test: Molluscicidal activity against Biomphalaria glabrata assessed as mortality at 1.25 ppm after 24 hrs; type: functional; how it was run: as §1
Salmonella typhimurium [16] = test: Forward mutagenic activity in Salmonella Typhimurium […] assessed as mutant fraction at 0.625 mg/ml after 2 hrs in presence of rat S9 liver homogenate; type: toxicity, organism-based; conditions: salmonella enterica subsp. enterica serovar typhimurium; how it was run: as §2
Salmonella typhimurium [17] = test: Forward mutagenic activity in Salmonella Typhimurium […] assessed as mutant fraction at 1.25 mg/ml after 2 hrs in presence of rat S9 liver homogenate; type: toxicity, organism-based; conditions: salmonella enterica subsp. enterica serovar typhimurium; how it was run: as §2
Salmonella typhimurium [18] = test: Forward mutagenic activity in Salmonella Typhimurium […] assessed as mutant fraction at 5 mg/ml after 2 hrs in presence of rat S9 liver homogenate; type: toxicity, organism-based; conditions: salmonella enterica subsp. enterica serovar typhimurium; how it was run: as §2
Salmonella typhimurium [19] = test: Bactericidal activity against Salmonella Typhimurium […] assessed as survival at 2.5 mg/ml after 48 to 60 hrs in presence of rat S9 liver homogenate relative to control; type: functional, organism-based; conditions: Salmonella enterica subsp. enterica serovar Typhimurium, Liver S9 fraction; how it was run: as §3
Salmonella typhimurium [20] = test: Forward mutagenic activity in Salmonella Typhimurium […] assessed as mutant fraction at 0.3125 mg/ml after 2 hrs in presence of rat S9 liver homogenate; type: toxicity, organism-based; conditions: salmonella enterica subsp. enterica serovar typhimurium; how it was run: as §2
Salmonella typhimurium [21] = test: Bactericidal activity against Salmonella Typhimurium […] assessed as survival at 5 mg/ml after 48 to 60 hrs in presence of rat S9 liver homogenate relative to control; type: functional, organism-based; conditions: Salmonella enterica subsp. enterica serovar Typhimurium, Liver S9 fraction; how it was run: as §3
Salmonella typhimurium [22] = test: Bactericidal activity against Salmonella Typhimurium […] assessed as survival at 1.25 mg/ml after 48 to 60 hrs in presence of rat S9 liver homogenate relative to control; type: functional, organism-based; conditions: Salmonella enterica subsp. enterica serovar Typhimurium, Liver S9 fraction; how it was run: as §3
Salmonella typhimurium [23] = test: Bactericidal activity against Salmonella Typhimurium […] assessed as survival at 50 mg/ml after 48 to 60 hrs in presence of rat S9 liver homogenate; type: functional, organism-based; conditions: Salmonella enterica subsp. enterica serovar Typhimurium, Liver S9 fraction
How it was run: (§4)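 TM677 (pKM101) forward mutation assay run with a 9000×g liver supernatant (S-9) from Aroclor 1254-pretreated rats. Test substance was added in DMSO and incubated 2 h at 37°, then quenched with PBS. Cells were pelleted, diluted and plated in triplicate without 8-azaguanine, and colonies counted after 48–60 h at 37°. Survival was dilution-corrected and taken relative to a DMSO solvent control.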

Salmonella typhimurium [24] = test: Bactericidal activity against Salmonella Typhimurium […] assessed as survival at 0.58 mg/ml after 48 to 60 hrs in absence of rat S9 liver homogenate; type: functional, organism-based; conditions: Salmonella enterica subsp. enterica serovar Typhimurium
How it was run: (§5)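 Forward mutation assay in S. typhimurium TM677 carrying plasmid pKM101, without S-9. Bacteria were mixed with MEM, test substance added in DMSO, and incubated 2 h at 37°. The mix was quenched with PBS, pelleted, diluted and plated in triplicate without 8-azaguanine. Colonies were counted after 48–60 h at 37°. Survival was dilution-corrected and taken relative to a DMSO-only control.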

Salmonella typhimurium [25] = test: Bactericidal activity against Salmonella Typhimurium […] assessed as survival at 0.5 mg/ml after 48 to 60 hrs in presence of rat S9 liver homogenate; type: functional, organism-based; conditions: Salmonella enterica subsp. enterica serovar Typhimurium, Liver S9 fraction; how it was run: as §4
Salmonella typhimurium [26] = test: Bactericidal activity against Salmonella Typhimurium […] assessed as survival at 0.058 mg/ml after 48 to 60 hrs in absence of rat S9 liver homogenate; type: functional, organism-based; conditions: Salmonella enterica subsp. enterica serovar Typhimurium; how it was run: as §5
Salmonella typhimurium [27] = test: Bactericidal activity against Salmonella Typhimurium […] assessed as survival at 5.8 mg/ml after 48 to 60 hrs in absence of rat S9 liver homogenate; type: functional, organism-based; conditions: Salmonella enterica subsp. enterica serovar Typhimurium; how it was run: as §5
Biomphalaria glabrata [28] = test: Molluscicidal activity against Biomphalaria glabrata assessed as mortality at 15 ppm after 24 hrs; type: functional; how it was run: as §1

| Structure (SMILES) | Activity (Biomphalaria glabrata [1]) | Activity (Salmonella typhimurium [2]) | Activity (Salmonella typhimurium [3]) | Activity (Salmonella typhimurium [4]) [%] | Activity (Salmonella typhimurium [5]) [%] | Activity (Salmonella typhimurium [6]) [%] | Activity (Salmonella typhimurium [7]) | Activity (Salmonella typhimurium [8]) [%] | Activity (Salmonella typhimurium [9]) [%] | Activity (Salmonella typhimurium [10]) | Activity (Salmonella typhimurium [11]) | Activity (Salmonella typhimurium [12]) [%] | Activity (Salmonella typhimurium [13]) [%] | Activity (Salmonella typhimurium [14]) | Activity (Salmonella typhimurium [16]) | Activity (Salmonella typhimurium [17]) | Activity (Salmonella typhimurium [18]) | Activity (Salmonella typhimurium [19]) [%] | Activity (Salmonella typhimurium [20]) | Activity (Salmonella typhimurium [21]) | further results |
| --- | --- | --- | --- | --- | --- | --- | --- | --- | --- | --- | --- | --- | --- | --- | --- | --- | --- | --- | --- | --- | --- |
| CC(=O)N[C@H]1[C@H](O[C@H]2CC[C@]3(C)[C@H]4CC=C5[C@H]6CC(C)(C)CC[C@]6(C(=O)O)CC[C@@]5(C)[C@]4(C)CC[C@H]3C2(C)C)O[C@H](CO[C@@H]2O[C@H](CO)[C@@H](O)[C@H](O)[C@H]2O)[C@@H](O)[C@@H]1O | 100% | 4.2 | 4 | 100 | 100 | 100 | 4.1 | 100 | 100 | 5 | 3.1 | – | – | – | – | – | – | – | – | – | – |
| CC(=O)N[C@H]1[C@H](O[C@H]2CC[C@]3(C)[C@H]4CC=C5[C@H]6CC(C)(C)CC[C@]6(C(=O)O)CC[C@@]5(C)[C@]4(C)CC[C@H]3C2(C)C)O[C@H](CO)[C@@H](O)[C@@H]1O [ARIDANIN] | – | 5.6 | 4.1 | 100 | 100 | 100 | 4.5 | 89 | 98 | 4.2 | 3.3 | 100 | 100 | 2.8 | 2.9 | 3.2 | 4 | 100 | 2.5 | 100% | Activity (Biomphalaria glabrata [15]): 100%; Activity (Salmonella typhimurium [22]): 100% |
| CC1(C)CC[C@]2(C(=O)O)[C@H](O)C[C@]3(C)C(=CC[C@@H]4[C@@]5(C)CC[C@H](OS(=O)(=O)O)C(C)(C)[C@@H]5CC[C@]43C)[C@H]2C1 | Non-toxic | – | – | – | – | – | – | – | – | – | – | – | – | – | – | – | – | – | – | inactive | Activity (Salmonella typhimurium [23]): inactive; Activity (Salmonella typhimurium [24]): inactive; Activity (Salmonella typhimurium [25]): inactive; Activity (Salmonella typhimurium [26]): inactive; Activity (Salmonella typhimurium [27]): inactive |
| CC(=O)N[C@H]1[C@H](O[C@H]2CC[C@]3(C)[C@H]4CC=C5[C@H]6CC(C)(C)CC[C@]6(C(=O)O)[C@H](O)C[C@@]5(C)[C@]4(C)CC[C@H]3C2(C)C)O[C@H](CO)[C@@H](O)[C@@H]1O | – | 5.4 | 5.4 | 100 | 100 | 100 | 4.9 | 100 | 100 | 4.7 | 4.7 | 100 | 100 | 2.9 | 3.1 | 2.6 | 4.6 | 100 | 3.2 | 100% | Activity (Salmonella typhimurium [22]): 200%; Activity (Biomphalaria glabrata [28]): 100% |
